PTEN del growth = suppresses growth of cells with PTEN deletion; 1.2% of 140,000 active; viability, % at 10 µM; HCT116 PTEN-null viability, CellTiter-Glo, 60 h; hits give low values; AID 827;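 active means viability at or below a set limit, 4 SD under the median of all tested compounds, cut at about 3.7% in these data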;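 further: PTEN knockout HCT116 line with beta catenin targeted HCT116 as companion control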
Autophagy HCS = alters autophagy in cells; 0.98% of 190,000 active; AID 463193; MEF GFP-LC3 puncta imaging; test concentration mostly 10 µM; calls only at 10 µM (by protocol);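 active means percentage of spot-positive cells more than 3 SD above its plate mean, without a fluorescence outlier flag or 80% toxicity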;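 further: spot-positive cell cutoff set from DMSO-treated cells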
Lmaj promast = Leishmania major promastigote growth inhibition | Leishmania major promastigotes, resazurin fluorescence viability | inhibition, % at 10 µM | 9% of 200,000 active | AID 1063; in the data active means inhibition above about 50%;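 further: promastigotes grown with compound for 44 hours at 28 °C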
HCT116 bCat-KO = beta-catenin-lacking colon tumor cell growth suppression. HCT116 beta-catenin knockout viability, CellTiter-Glo, 60 h; hits give low values. viability, % at 10 µM. 1.5% of 140,000 active. AID 818;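 active means viability at or under a set limit, the compound median less 4 SD, cut at about 6% in these data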;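 further: 0% = Hyamine 1622 control at 20 µM and 100% = untreated cell control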
Dynein transport = blocks dynein driven cargo transport along microtubules; 3617.4 mouse cells, GR-EGFP nuclear translocation imaging; test concentration mostly 20 µM; stimulated with dexamethasone, 1 µM; hits give low values; z-score, hits read low; 0.47% of 220,000 active;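 active means plate z-score of nuclear minus cytoplasmic receptor signal below a set negative limit, without overly bright fluorescence or cell loss, cut at about -3.5 in these data, passing the limit was not always enough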;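 further: z-score of nuclear minus cytoplasmic ring GR-EGFP intensity difference per well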
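Also added: dexamethasone, 1.0 µM final. Medium: tet-free, stripped-serum medium. Detection: fixed, Hoechst-stained cells imaged at 10x for EGFP. Read-out: nuclear-to-cytoplasmic GR-EGFP distribution per well. Times: induction 48 h, compound 1 h, agonist 30 min.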
Starred values were filed as active, the others as inactive. Hits are enriched below; roughly 9.2% of the tested compounds scored in any of these assays.

Results for CCC(C)NC(=O)COC(=O)c1ccccc1OCC(=O)Nc1ccc(Br)cc1 (stereo not given) ?
PTEN del growth: 24; Autophagy HCS: inactive; Lmaj promast: -1; HCT116 bCat-KO: 8; Dynein transport: 0.24

What do the screens show for `O=Nc1c(O)n(Cc2ccc(Cl)c(Cl)c2)c2ccccc12`?
PTEN del growth: 77; Autophagy HCS: inactive; Lmaj promast: 77*; HCT116 bCat-KO: 98; Dynein transport: 3

What do the screens show for `Cc1cc(Cl)c(OCCCCNC(C)(C)C)c(Br)c1`?
PTEN del growth: 64; Autophagy HCS: inactive; Lmaj promast: 98*; HCT116 bCat-KO: 65; Dynein transport: 0.53

What do the screens show for `C/C(CCc1ccccc1)=N\NC(=O)CC(=O)NCCc1ccccc1`?
PTEN del growth: 98; Autophagy HCS: inactive; Lmaj promast: -6; HCT116 bCat-KO: 91; Dynein transport: 0.2

What do the screens show for `Cc1cc(C)c2c(CN3CCN(Cc4ccc5c(c4)OCO5)CC3)cc(=O)oc2c1`?
PTEN del growth: 92; Autophagy HCS: inactive; Lmaj promast: 25; HCT116 bCat-KO: 73; Dynein transport: 0.22

How did Cc1[nH]c2ccccc2c1NC(=O)CN1CCN(C(=O)c2ccco2)CC1 do in these assays?
Dynein transport: 0.98

How did CCC(=O)Nc1nc(-c2ccc3c(c2)CC(C)N3S(C)(=O)=O)cs1 (stereo not given) do in these assays?
Autophagy HCS: inactive; Lmaj promast: -1; Dynein transport: 0.3

How did Cc1cc(Cl)ccc1OCCn1cncn1 do in these assays?
Autophagy HCS: inactive; Lmaj promast: -5; Dynein transport: 1.7

How did CCCC(=O)Nc1ccc2oc(-c3ccncc3)nc2c1 do in these assays?
PTEN del growth: 97; Autophagy HCS: inactive; Lmaj promast: -2; HCT116 bCat-KO: 99; Dynein transport: -0.99

How did Cc1nc2c(ncn2-c2ccccc2)c(=O)n1NC(=O)CN1CCCCC1 do in these assays?
Dynein transport: 0.33

Results for Cc1onc(-c2c(Cl)cccc2Cl)c1C(=O)N/N=C(\N)COc1ccc(Cl)cc1 ?
PTEN del growth: 9; Autophagy HCS: inactive; Lmaj promast: 97*; HCT116 bCat-KO: 5.9*; Dynein transport: -0.46

What do the screens show for `Cn1c(SCC(=O)c2c(N)n(C)c(=O)n(C)c2=O)nnc1-c1ccccc1`?
PTEN del growth: 95; Autophagy HCS: inactive; Lmaj promast: 66*; HCT116 bCat-KO: 89; Dynein transport: -0.83

What do the screens show for `Cc1cc([N+](=O)[O-])ccc1NC(=O)C(C)N1CCN(c2ccccn2)CC1` (stereo not given)?
Autophagy HCS: inactive; Lmaj promast: -9; Dynein transport: -0.45

What do the screens show for `CCn1c(/C=C/N(C)c2ccccc2)[n+](CC)c2ccc(Cl)cc21`?
PTEN del growth: 5; Autophagy HCS: inactive; Lmaj promast: 100*; HCT116 bCat-KO: 3.8*; Dynein transport: -0.38

What do the screens show for `COC(=O)CN(c1ccc(F)cc1)S(=O)(=O)c1ccc2c(c1)OCCO2`?
PTEN del growth: 107; Autophagy HCS: inactive; Lmaj promast: -2; HCT116 bCat-KO: 100; Dynein transport: -0.25

What do the screens show for `Clc1ccc(/C=N/Nc2nnc(Cl)c3ccccc23)cc1`?
PTEN del growth: 43; Autophagy HCS: active; Lmaj promast: 6; HCT116 bCat-KO: 44; Dynein transport: 0.31

How did O=C(NC1CC1)C1CCN(C2CCN(C(=O)/C=C/c3cccs3)CC2)CC1 do in these assays?
Autophagy HCS: inactive; Lmaj promast: 87*; Dynein transport: 0.66

Results for COc1c(C)cc(C(=O)C2CCCN(Cc3ccc(Oc4ncccn4)cc3)C2)cc1C (stereo not given) ?
Autophagy HCS: inactive; Lmaj promast: 82*; Dynein transport: -0.19

How did Cc1[nH]nc2c1C(c1ccsc1C)C(C#N)=C(N)O2 (stereo not given) do in these assays?
PTEN del growth: 1.2*; Autophagy HCS: inactive; Lmaj promast: 77*; HCT116 bCat-KO: 91; Dynein transport: -0.083

How did CC(OC(=O)c1cc(-c2cccnc2)nc2ccccc12)C(=O)Nc1ccc2ccccc2c1 (stereo not given) do in these assays?
PTEN del growth: 80; Autophagy HCS: inactive; Lmaj promast: 75*; HCT116 bCat-KO: 84; Dynein transport: 0.046

How did Cc1ccccc1/C=N/Nc1nc2ccccc2[nH]1 do in these assays?
Autophagy HCS: inactive; Lmaj promast: 79*; Dynein transport: -0.016

Results for O=S(=O)(NCCC1CC1(Cl)Cl)c1ccc(Cl)cc1 (stereo not given) ?
Dynein transport: -0.08

What do the screens show for `CCOc1ccc(CCNc2ccc3nnc(-c4ccccc4)n3n2)cc1OCC`?
PTEN del growth: 18; Autophagy HCS: inactive; Lmaj promast: 77*; HCT116 bCat-KO: 60; Dynein transport: -0.42

Results for CC1NC(=O)N(C)C2NC(=O)N(C)C(c3ccccc3)C12 (stereo not given) ?
PTEN del growth: 101; Autophagy HCS: inactive; Lmaj promast: -4; HCT116 bCat-KO: 95; Dynein transport: -0.41

What do the screens show for `COc1ccc2c(=O)c3c(=O)n(CCc4ccccc4)c(C(C)C)nc3oc2c1`?
Dynein transport: 0.23

What do the screens show for `Cc1ccc(C)c(NC(=O)CN(C)C(=O)COc2ncnc3sccc23)c1`?
PTEN del growth: 91; Autophagy HCS: inactive; Lmaj promast: 58*; HCT116 bCat-KO: 98; Dynein transport: 1.6

How did Fc1ccc(CN2CCCN(Cc3nc(-c4ccc5c(c4)OCO5)no3)CC2)cc1 do in these assays?
Autophagy HCS: inactive; Lmaj promast: 95*; Dynein transport: -0.49

What do the screens show for `CC(C)OP(=O)(CCP(=O)(OC(C)C)OC(C)C)OC(C)C`?
Dynein transport: -0.57

Results for CCN(CCNC(=O)C1CCCN(Cc2nc(-c3ccc(OC)cc3)oc2C)C1)c1ccccc1 (stereo not given) ?
PTEN del growth: 13; Autophagy HCS: inactive; Lmaj promast: 51*; HCT116 bCat-KO: 13; Dynein transport: -0.21

What do the screens show for `COc1cccc(OC)c1-c1nn2c(-c3cc(-c4ccccc4)n[nH]3)nnc2s1`?
PTEN del growth: 66; Autophagy HCS: inactive; Lmaj promast: 61*; HCT116 bCat-KO: 74; Dynein transport: 0.31

Results for COc1ccc(Br)cc1C(=O)Nc1ccccc1-c1ccccc1 ?
PTEN del growth: 96; Autophagy HCS: inactive; Lmaj promast: 10; HCT116 bCat-KO: 92; Dynein transport: 0.9

What do the screens show for `CS(=O)(=O)N1CCN(c2ccccc2NC(=O)c2ccc(Cl)cc2)CC1`?
PTEN del growth: 86; Autophagy HCS: inactive; Lmaj promast: -8; HCT116 bCat-KO: 92; Dynein transport: -0.38

Results for CCOC(=O)C1=C(N)n2c(s/c(=C/c3ccco3)c2=O)=C(C(=O)OC)C1c1ccco1 (stereo not given) ?
PTEN del growth: 2.4*; Autophagy HCS: inactive; Lmaj promast: 13; HCT116 bCat-KO: 2.2*; Dynein transport: -0.57

How did COc1cccc(CN(C)CC(=O)NCc2ccccc2Cl)c1 do in these assays?
PTEN del growth: 83; Autophagy HCS: inactive; Lmaj promast: -4; HCT116 bCat-KO: 90; Dynein transport: -0.24

How did Cc1ccc(C2C3=C(CC(C)(C)CC3=O)OC3=C2C(=O)CC(C)(C)C3)cc1 do in these assays?
Autophagy HCS: inactive; Lmaj promast: 7; Dynein transport: 0.049

What do the screens show for `COc1nc(-c2ccccc2)cc(-c2ccc(OC)c(OC)c2)n1`?
PTEN del growth: 73; Autophagy HCS: inactive; Lmaj promast: 61*; HCT116 bCat-KO: 80; Dynein transport: -1.3

Screens deposited in PubChem BioAssay by several laboratories.
